# ChEMBL document CHEMBL4680093 (J Med Chem, 2016)
# How the values were obtained:
# [1] = In-vivo inhibition of 11beta-HSD1 activity in C57BL/6 mouse epididymal fat assessed as reduction in cortisone to-cortisol conversion at 3 mg/kg, po measured after 6 hrs by ELISA; type: functional; conditions: C57BL/6, Epididymal fat pad
# Method in brief: (§1)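 Male C57BL/6 mice dosed orally once at 3, 10 or 30 mg/kg in sterile water containing 0.5% methylcellulose and 1% Tween80, then sacrificed at 2 or 6 h. Liver and epididymal fat pads incubated ex vivo in culture medium containing cortisone. Cortisol formed was measured by ELISA and reported as % inhibition versus vehicle.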
# [2] = In-vivo inhibition of 11beta-HSD1 activity in C57BL/6 mouse epididymal fat assessed as reduction in cortisone to-cortisol conversion at 30 mg/kg, po measured after 2 hrs by ELISA; type: functional; conditions: C57BL/6, Epididymal fat pad; method in brief: as §1
# [3] = In-vivo inhibition of 11beta-HSD1 activity in C57BL/6 mouse liver assessed as reduction in cortisone to-cortisol conversion at 30 mg/kg, po measured after 6 hrs by ELISA; type: functional; conditions: C57BL/6, Liver; method in brief: as §1
# [4] = In-vivo inhibition of 11beta-HSD1 activity in C57BL/6 mouse liver assessed as reduction in cortisone to-cortisol conversion at 3 mg/kg, po measured after 2 hrs by ELISA; type: functional; conditions: C57BL/6, Liver; method in brief: as §1
# [5] = Ratio of unbound drug level in mouse plasma at 10 mg/kg, po measured after 2 hrs post dose to IC50 for mouse 11beta-HSD1; type: ADME, organism-based; conditions: in vivo
# [6] = Unbound drug level in mouse plasma at 10 mg/kg, po measured after 2 hrs post dose; type: ADME, organism-based; conditions: in vivo
# [7] = target: T1, Cytochrome P450 1A2 (Homo sapiens, UniProt P05177); assay: Inhibition of CYP1A2 in pooled human liver microsomes using phenacetin as substrate in presence of NADPH incubated for 10 mins by LC-MS/MS analysis
# T1 sequence (P05177 whole entry): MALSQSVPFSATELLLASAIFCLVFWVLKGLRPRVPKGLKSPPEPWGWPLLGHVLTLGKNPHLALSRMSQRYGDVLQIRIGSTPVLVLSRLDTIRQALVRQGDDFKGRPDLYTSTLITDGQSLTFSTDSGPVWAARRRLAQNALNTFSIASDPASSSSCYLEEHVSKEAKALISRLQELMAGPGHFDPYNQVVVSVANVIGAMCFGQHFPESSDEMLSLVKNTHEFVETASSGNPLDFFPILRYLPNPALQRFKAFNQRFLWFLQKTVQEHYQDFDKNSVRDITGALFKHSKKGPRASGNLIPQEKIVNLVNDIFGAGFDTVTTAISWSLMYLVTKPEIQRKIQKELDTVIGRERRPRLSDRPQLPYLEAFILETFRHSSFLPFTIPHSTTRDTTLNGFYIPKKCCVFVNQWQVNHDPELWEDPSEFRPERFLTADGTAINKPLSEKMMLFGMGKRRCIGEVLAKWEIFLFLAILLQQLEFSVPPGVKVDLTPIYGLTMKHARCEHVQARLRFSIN
# [8] = target: Cytochrome P450 2C9 (Homo sapiens, UniProt P11712); assay: Inhibition of CYP2C9 in pooled human liver microsomes using diclofenac as substrate in presence of NADPH incubated for 10 mins by LC-MS/MS analysis
# [9] = target: Cytochrome P450 2C19 (Homo sapiens, UniProt P33261); assay: Inhibition of CYP2C19 in pooled human liver microsomes using mephenytoin as substrate in presence of NADPH incubated for 10 mins by LC-MS/MS analysis
# [10] = target: Cytochrome P450 3A4 (Homo sapiens, UniProt P08684); assay: Inhibition of CYP3A4 in pooled human liver microsomes using midazolam as substrate in presence of NADPH incubated for 10 mins by LC-MS/MS analysis
# [11] = target: Phosphodiesterase 4 (Homo sapiens, UniProt P27815+Q08499+Q07343+Q08493); assay: Inhibition of PDE4 (unknown origin); type: protein assay
# [12] = Half life in dog at 0.5 mg/kg, iv; type: ADME, organism-based, Canis lupus familiaris; conditions: in vivo
# [13] = AUC in rat at 1 mg/kg, iv; type: ADME, organism-based; parameters: dose 1 mg/kg; conditions: in vivo
# [14] = AUC in dog at 0.5 mg/kg, iv; type: ADME, organism-based, Canis lupus familiaris; parameters: dose 0.5 mg/kg; conditions: in vivo
# [15] = Cmax in rat at 5 mg/kg, po; type: ADME, organism-based; parameters: route oral, dose 5 mg/kg; conditions: in vivo
# [16] = Tmax in mouse at 5 mg/kg, po; type: ADME, organism-based; conditions: in vivo
# Method in brief: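 Single-dose PK study. The iv dose was given in 10% hydroxypropyl-β-cyclodextrin and the oral dose in 0.5% methylcellulose/1% Tween80. Mouse and rat received 1 mg/kg iv and 5 mg/kg po. Dog received 0.5 mg/kg iv and 4 mg/kg po. CL, Vss, t1/2, AUC, Cmax, tmax and F were derived.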
# [17] = AUC in rat at 5 mg/kg, po; type: ADME, organism-based; parameters: dose 5 mg/kg; conditions: in vivo
# [18] = AUC in dog at 4 mg/kg, po; type: ADME, organism-based, Canis lupus familiaris; parameters: dose 4 mg/kg; conditions: in vivo
# [19] = Drug level in mouse plasma at 10 mg/kg, po measured after 2 hrs post dose; type: ADME, organism-based; conditions: in vivo
# Method in brief: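 C57BL/6 mice given a single oral 10 mg/kg dose in 0.5% methylcellulose plus 1% Tween80. Sacrifice at 2 h post-dose, with collection of brain, liver, adipose and plasma. Compound concentration expressed as nmol/g, along with tissue/plasma ratio.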
# [20] = Ratio of drug level in brain to plasma of mouse at 10 mg/kg, po measured after 2 hrs post dose; type: ADME, organism-based; conditions: read-out: BPR
# Method in brief: (§2)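 C57BL/6 mice received a single oral dose of 10 mg/kg in 0.5% methylcellulose/1% Tween80. Animals were sacrificed 2 h post-dose. Compound was measured in brain, liver, adipose and plasma (nmol/g), and tissue/plasma ratios were calculated.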
# [21] = Ratio of drug level in adipose tissue to plasma of mouse at 10 mg/kg, po measured after 2 hrs post dose; type: ADME, organism-based; method in brief: as §2
# [22] = Toxicity in female dog during 4-week repeated once daily oral-dose toxicity study; parameters: species or system Canis lupus familiaris; conditions: in vivo, time 4 weeks
# Method in brief: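 Dogs of both sexes were dosed orally once daily for 4 weeks at 25, 100 and 400 mg/kg. Toxicity was assessed and the NOAEL determined.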
# [23] = tested on: Mus musculus; assay: Improvement in lipid profile in C57BL/6-Lep^ob (ob/ob) mouse assessed as LDL cholesterol level at 20 mg/kg, po dosed once daily for 25 days (reference value: 30.3 +/- 0.8 mg/dl); type: functional; conditions: time 25 day
# [24] = tested on: Mus musculus; assay: Toxicity in mouse assessed as induction of abnormal changes in central nervous system up to 1000 mg/kg, po; conditions: in vivo
# [25] = Reduction in nonfasting blood glucose level in C57BL/6-Lep^ob (ob/ob) mouse at 20 mg/kg, po dosed once daily for 25 days relative to control; parameters: scale not given: the % may be the effect or the level left; conditions: time 25 day
# [26] = Reduction in HbA1c level in C57BL/6-Lep^ob (ob/ob) mouse at 20 mg/kg, po dosed once daily for 25 days and co-treated with 300 mg/kg. po QD for 25 days metformin relative to control; parameters: scale not given: the % may be the effect or the level left; conditions: time 25 day
# Sequence of Cytochrome P450 2C19 (P33261 whole entry): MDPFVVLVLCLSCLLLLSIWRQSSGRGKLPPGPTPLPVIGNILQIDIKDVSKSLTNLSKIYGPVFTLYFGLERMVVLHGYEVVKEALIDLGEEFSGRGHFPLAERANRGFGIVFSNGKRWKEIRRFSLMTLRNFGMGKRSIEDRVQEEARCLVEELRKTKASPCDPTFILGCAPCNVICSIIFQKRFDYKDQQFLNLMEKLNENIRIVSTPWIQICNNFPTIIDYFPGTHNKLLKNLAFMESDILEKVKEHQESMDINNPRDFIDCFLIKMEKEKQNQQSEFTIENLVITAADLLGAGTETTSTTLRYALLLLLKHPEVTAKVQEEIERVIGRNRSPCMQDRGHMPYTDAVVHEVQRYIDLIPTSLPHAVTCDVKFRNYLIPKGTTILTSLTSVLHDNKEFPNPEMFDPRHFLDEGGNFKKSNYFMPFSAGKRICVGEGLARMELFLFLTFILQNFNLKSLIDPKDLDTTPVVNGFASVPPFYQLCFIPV
# Sequence of Cytochrome P450 2C9 (P11712 whole entry): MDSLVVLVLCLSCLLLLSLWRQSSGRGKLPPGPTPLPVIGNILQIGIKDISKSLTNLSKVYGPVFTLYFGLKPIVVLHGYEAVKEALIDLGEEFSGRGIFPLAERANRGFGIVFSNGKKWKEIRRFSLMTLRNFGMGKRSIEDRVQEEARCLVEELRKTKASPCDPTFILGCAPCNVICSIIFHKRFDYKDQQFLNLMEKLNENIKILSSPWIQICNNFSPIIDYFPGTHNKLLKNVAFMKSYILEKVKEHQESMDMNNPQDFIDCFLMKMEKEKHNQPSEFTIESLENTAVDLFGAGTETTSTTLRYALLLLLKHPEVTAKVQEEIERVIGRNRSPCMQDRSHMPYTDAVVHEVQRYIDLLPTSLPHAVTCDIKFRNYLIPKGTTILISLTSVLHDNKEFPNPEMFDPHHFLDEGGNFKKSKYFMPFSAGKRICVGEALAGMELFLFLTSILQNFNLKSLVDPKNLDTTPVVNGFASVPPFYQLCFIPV
# Sequence of Cytochrome P450 3A4 (P08684 whole entry): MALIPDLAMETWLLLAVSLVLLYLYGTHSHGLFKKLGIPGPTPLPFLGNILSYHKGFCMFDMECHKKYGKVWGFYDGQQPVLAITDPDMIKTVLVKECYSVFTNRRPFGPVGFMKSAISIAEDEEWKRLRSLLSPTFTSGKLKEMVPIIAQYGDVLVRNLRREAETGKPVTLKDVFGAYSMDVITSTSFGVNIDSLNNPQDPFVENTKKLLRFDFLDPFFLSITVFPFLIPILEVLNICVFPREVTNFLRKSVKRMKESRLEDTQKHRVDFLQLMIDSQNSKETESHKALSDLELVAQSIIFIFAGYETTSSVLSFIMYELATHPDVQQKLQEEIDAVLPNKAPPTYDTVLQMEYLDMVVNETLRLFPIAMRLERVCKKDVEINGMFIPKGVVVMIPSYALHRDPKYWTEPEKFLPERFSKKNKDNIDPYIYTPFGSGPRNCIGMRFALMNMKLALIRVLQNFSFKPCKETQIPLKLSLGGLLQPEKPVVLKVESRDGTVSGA
compound,measurement,setting,value
C[C@@H]1CN(c2ccc(S(C)(=O)=O)cc2F)CCN1c1nccc(C(=O)NC2C3CC4CC2CC(O)(C4)C3)n1 (stereo partly specified),inhibition in vivo at 3 mg/kg,[1],84%
same,inhibition in vivo at 30 mg/kg,[2],92%
same,inhibition in vivo at 30 mg/kg,[3],92%
same,inhibition in vivo at 3 mg/kg,[4],74%
same,Ratio,[5],> 50
same,Cp(f),[6],100 nM
same,IC50,[7],> 10 µM
same,IC50,[8],> 10 µM
same,IC50,[9],> 10 µM
same,IC50,[10],> 10 µM
same,IC50,[11],5.2 µM
same,half-life,[12],4.7 h
same,AUC,[13],1120 ng·h/mL
same,AUC,[14],1470 ng·h/mL
same,Cmax,[15],1020 ng/mL
same,Tmax,[16],1 h
same,AUC,[17],3390 ng·h/mL
same,AUC,[18],11500 ng·h/mL
same,Cp,[19],10.6 nmol/g
same,Kp at 2 h,[20],0.04
same,Kp at 2 h,[21],0.62
same,NOAEL at 672 h,[22],400 mg/kg
same,Activity,[23],17.1 mg/dL
same,Activity,[24],Non-Toxic
same,Activity,[25],26%
same,Activity,[26],1.67%
